Experimental data: ChEMBL document CHEMBL1157760, “Design, synthesis and anticancer activities of stilbene-coumarin hybrid compounds: Identification of novel proapoptotic agents” (Bioorg Med Chem, 2010)
pIC50: −log10 of the molar value. One block for each molecule: values may come before it. Calls of active or inactive are those of the source. The rule behind the calls is not given here.

Legend:
NCI-H460 [1] = experiment: Antiproliferative activity against human H460 cells after 72 hrs; format: functional, cell-based; settings: NCI-H460, 72 h
In short: (§1)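 Growth inhibition: log-phase tumour cells seeded in duplicate, drug added 24 h after seeding, cells harvested 72 h after exposure and counted with a cell counter. IC50 taken as concentration giving 50% fewer cells than untreated control.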

NCI-H460 [2] = experiment: Induction of apoptosis in human H460 cells assessed as cleavage of caspase 3 at 1.5 uM after 24 hrs by Western blot analysis; format: functional, cell-based
In short: (§2)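 After 24 h drug exposure, H460 cells rinsed twice in ice-cold PBS with 0.1 mM sodium orthovanadate and lysed in hot sample buffer. Protein quantified, separated by SDS-PAGE, transferred to nitrocellulose, probed with primary antibodies and HRP secondaries, and detected by enhanced chemiluminescence. Actin served as loading control.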

NCI-H460 [3] = experiment: Antitumor activity against human H460 cells xenograft model assessed as tumor growth inhibition at 10 to 20 mg/kg, po administered daily; format: functional; settings: dose mg/kg 10-20
[4] = Antiproliferative activity against human JR8 cells after 72 hrs; format: functional, cell-based; settings: JR8, 72 h; in short: as §1
NCI-H460 [5] = experiment: Induction of apoptosis in human H460 cells at 0.5 to 1.5 uM after 72 hrs by TUNEL assay; format: functional, cell-based
In short: (§3)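 H460 cells exposed 72 h to drug. Floating plus adherent cells fixed in 4% paraformaldehyde for 60 min at room temperature, then resuspended in ice-cold PBS. Fluorescein in situ cell-death (TUNEL) kit used and cells read by flow cytometry. Result given as percent TUNEL-positive cells against untreated control.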

NCI-H460 [6] = experiment: Induction of apoptosis in human H460 cells assessed as CDKp21-p34CDC2 complex formation at 1.5 uM after 24 hrs by immunoprecipitation assay; format: functional, cell-based
In short: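 H460 cells exposed 24 h at 1.5 µM, lysed in NET buffer (pH 7.4, 0.1% NP40, protease inhibitors) on ice then at 4 °C. Lysate cleared at 10,000g and BCA-quantified. 500 µg immunoprecipitated with anti-cdc2 antibody 2 h at 4 °C, then with protein A-sepharose overnight at 4 °C. Pellets washed, eluted and immunoblotted for p34cdc2 and p21.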

NCI-H460 [7] = experiment: Increase in CDKp21 protein expression in human H460 cells at 1.5 uM after 24 hrs by Western blot analysis; format: functional, cell-based; in short: as §2
NCI-H460 [8] = experiment: Upregulation of p34CDC2 protein expression in human H460 cells at 1.5 uM after 24 hrs by Western blot analysis; format: functional, cell-based; in short: as §2
A-431 = experiment: Antiproliferative activity against human A431 cells after 72 hrs; format: functional, cell-based; settings: A-431, 72 h; in short: as §1
NCI-H460 [9] = experiment: Induction of apoptosis in human H460 cells assessed as cleavage of PARP at 1.5 uM after 24 hrs by Western blot analysis; format: functional, cell-based; in short: as §2
NCI-H460 [10] = experiment: Upregulation of cyclin B1 protein expression in human H460 cells at 1.5 uM after 24 hrs by Western blot analysis; format: functional, cell-based; in short: as §2
NCI-H460 [11] = experiment: Upregulation of p34CDC2 protein expression in human H460 cells at 3 uM after 24 hrs by Western blot analysis; format: functional, cell-based; in short: as §2
NCI-H460 [12] = experiment: Increase in CDKp21 protein expression in human H460 cells at 3 uM after 24 hrs by Western blot analysis; format: functional, cell-based; in short: as §2
NCI-H460 [13] = experiment: Induction of apoptosis in human H460 cells at 0.3 to 3 uM after 72 hrs by TUNEL assay; format: functional, cell-based; in short: as §3
NCI-H460 [14] = experiment: Upregulation of cyclin B1 protein expression in human H460 cells at 3 uM after 24 hrs by Western blot analysis; format: functional, cell-based; in short: as §2
NCI-H460 [15] = experiment: Induction of apoptosis in human H460 cells at 10 to 20 uM after 72 hrs by TUNEL assay; format: functional, cell-based; in short: as §3
NCI-H460 [16] = experiment: Cell cycle arrest in human H460 cells assessed as accumulation at G2/M phase after 24 hrs by propidium iodide staining-based flow cytometry; format: functional
In short: (§4)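 H460 cells treated 24 h at 10 and 20 µM (resveratrol), 0.5 and 1.5 µM, or 0.3 and 3 µM, then analysed for cell cycle phase distribution (G1, S, G2/M).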

NCI-H460 [17] = experiment: Cell cycle arrest in human H460 cells assessed as accumulation at G2/M phase at 20 uM after 24 hrs by propidium iodide staining-based flow cytometry; format: functional; in short: as §4

Compound: O=c1cc(/C=C/c2cc(O)cc(O)c2)c2ccc(O)cc2o1
pIC50 (NCI-H460 [1]): 4.57

Compound: COc1ccc2c(/C=C/c3ccc(OC)c(OC)c3OC)cc(=O)oc2c1
pIC50 (NCI-H460 [1]): < 4.30

Compound: COc1cc(/C=C/c2cc3ccc(OC)cc3oc2=O)cc(OC)c1
pIC50 (NCI-H460 [1]): < 5.00

Compound: COc1ccc2c(/C=C/c3ccc(OCC=C(C)C)cc3)cc(=O)oc2c1
pIC50 (NCI-H460 [1]): < 4.30

Compound: COc1ccc2c(/C=C/c3cc(C)cc(C)c3)cc(=O)oc2c1
Activity (NCI-H460 [11]): Active
pIC50 [4]: 5.46
Activity (NCI-H460 [12]): Active
pIC50 (NCI-H460 [1]): 6.54
Activity (NCI-H460 [13]): Active
Activity (NCI-H460 [14]): Active
pIC50 (A-431): 5.46

Compound: COc1cccc(/C=C/c2cc(=O)oc3cc(OC)ccc23)c1
pIC50 (NCI-H460 [1]): 4.89

Compound: COc1ccc2c(/C=C/c3cc(OC)c(OC)c(OC)c3)cc(=O)oc2c1
pIC50 (NCI-H460 [1]): < 4.00

Compound: Oc1ccc(/C=C/c2cc(O)cc(O)c2)cc1 [RESVERATROL]
Activity (NCI-H460 [15]): inactive
pIC50 (NCI-H460 [1]): 4.89
Activity (NCI-H460 [16]): Dose-dependent effect
Activity (NCI-H460 [17]): Active

Further lines, with some results ahead:

pIC50 (NCI-H460 [1]): 4.96
Compound: COc1cc(/C=C/c2cc(=O)oc3ccc(OC)cc23)cc(OC)c1

pIC50 (NCI-H460 [1]): 6.35
pIC50 (A-431): 5.46
Compound: COc1cc(/C=C/c2cc(=O)oc3cc(OC)ccc23)cc(OC)c1
Activity (NCI-H460 [2]): Active
inhibition (INH) (NCI-H460 [3]): 50%
pIC50 [4]: 5.49
Activity (NCI-H460 [5]): Active
Activity (NCI-H460 [6]): Active
Activity (NCI-H460 [7]): Active
Activity (NCI-H460 [8]): Active
Activity (NCI-H460 [9]): Active
Activity (NCI-H460 [10]): Active

pIC50 (NCI-H460 [1]): 5.59
Compound: COc1cc(/C=C/c2cc(=O)oc3ccccc23)cc(OC)c1
